Test results taken from PubChem BioAssay AID602414 (Southern Research Specialized Biocontainment Screening …, 2012).
Values joined by “and” are separate entries in the source; they are usually repeats but may differ in a detail not shown here. Equal values may be shown once. Active and inactive are the calls of the source.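 How the source made its calls: active means viability under 80% at some tested dose in each replicate, a sign of cell toxicity; inconclusive means meets the active limit in only one replicate; inactive means the rest.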

Tested on: not listed separately
Assay: 5637 bladder carcinoma cell viability loss – set 5, cytotoxicity control for bacterial capsule biogenesis inhibitor project, dose response (AID 602414)
Details: Bladder 5637 cells viability, CellTiter-Glo, 72 h; at 150 µM (top of the series)
Summary of the method: (§1)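 Test system: bladder carcinoma 5637 cells. Times: 72 h compound exposure of cells. Measured by: CellTiter-Glo luminescence for cell viability. Evaluation: percent viability and fitted CC50. Controls: Hyamine as cytotoxic positive control, untreated cells as reference.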

| Compound | viability |
| --- | --- |
| O=C(Nc1nc2ccc(Br)cc2s1)c1cc(Br)c(Br)s1 | 110% (inactive) |

Same assay, conditions: Bladder 5637 cells viability, CellTiter-Glo, 72 h; at 300 µM (top of the series)

| Compound | viability |
| --- | --- |
| O=C(Nc1ccc2ncsc2c1)c1ccncc1 | 119% (inactive) |

Tested on: Bladder 5637 cells viability, CellTiter-Glo, 72 h
Assay: as above
Details: not given
Summary of the method: as §1

| Compound | CC50 |
| --- | --- |
| COc1ccc(-c2cc(NC(=O)c3c(F)cccc3F)c(C(=O)O)s2)cc1 | 53.3 µM |
| CC(C)(C)c1ccc(-c2cc(NC(=O)c3ccc(Br)s3)c(C(=O)O)s2)cc1 | 20.5 µM |
| O=C(Nc1cc(-c2ccccc2)sc1C(=O)O)c1cccc(Cl)c1 | 35 µM |
| COc1ccc2nc(NC(=O)c3ccco3)sc2c1 | 66.7 µM |
| CC(C)c1ccc(-c2cc(NC(=O)c3cccc(F)c3)c(C(=O)O)s2)cc1 | 37.5 µM |
| O=C(O)c1sc(-c2ccc(OCCC(F)(F)F)cc2)cc1NC(=O)c1c(F)cccc1F | 68.4 µM |
| O=C(Nc1cc(-c2ccc(C(F)(F)F)cc2)sc1C(=O)O)c1cc2ccccc2o1 | 72.1 µM |
| O=S(=O)(Nc1nc2ccc(F)cc2s1)c1ccc(Br)s1 | 135 µM |
| O=C(NCc1cc([N+](=O)[O-])ccc1O)c1cccnc1Sc1ccccc1Cl | 51.9 µM |
| O=C(O)c1sc(-c2ccc(OCCCC(F)(F)F)cc2)cc1NC(=O)c1c(F)cccc1F | 241 µM |
| CCCc1ccc(-c2cc(NC(=O)c3c(F)cc(F)cc3F)c(C(=O)O)s2)cc1 | 69.9 µM |
| O=C(Nc1ncccc1O)c1ccc2ncsc2c1 | 159 µM |
| CCCc1ccc(-c2cc(NC(=O)c3c(F)cccc3F)c(C(=O)O)s2)cc1 | 54.9 µM |
| COc1ccc(-c2cc(NC(=O)c3cc4ccccc4o3)c(C(=O)O)s2)cc1 | 284 µM |
| CCOc1ccc(-c2cc(NC(=O)c3ccc(Br)s3)c(C(=O)O)s2)cc1 | 49.7 µM |
| O=C(Nc1cc(-c2ccc(OCCC(F)(F)F)cc2)sc1C(=O)O)c1ccc(Br)o1 | 41.7 µM |
| O=C(O)c1sc(-c2ccc(OCCC(F)(F)F)cc2)cc1NC(=O)c1c(F)cc(F)cc1F | 63.6 µM |
| CCOc1ccc2nc(NC(=O)c3ccc(Br)s3)sc2c1 | 91.2 µM |
| O=C(O)c1sc(-c2ccc(C(F)(F)F)cc2)cc1NC(=O)c1c(F)cccc1F | 44.8 µM |
| CC(C)c1ccc(-c2cc(NC(=O)c3ccc(Br)s3)c(C(=O)O)s2)cc1 | 33.1 µM |
| O=C(Nc1cc(-c2ccc(OC(F)(F)F)cc2)sc1C(=O)O)c1ccc(Br)o1 | 33.6 µM |
| O=C(O)c1sc(-c2ccc(C(F)(F)F)cc2)cc1NS(=O)(=O)c1ccc(Br)s1 | 45.2 µM |
| O=C(O)c1sc(-c2ccc(OC(F)(F)F)cc2)cc1NC(=O)c1c(F)cccc1F | 51 µM |
| CCOc1ccc(-c2cc(NC(=O)c3cc4ccccc4o3)c(C(=O)O)s2)cc1 | 193 µM |
| CCCCOc1ccc(-c2cc(NC(=O)c3ccc(Br)o3)c(C(=O)O)s2)cc1 | 43.4 µM |
| CCCc1ccc(-c2cc(NC(=O)c3cc(Br)c(Br)o3)c(C(=O)O)s2)cc1 | 41 µM |

| Compound | CC50 |
| --- | --- |
| Cc1ccc(-c2cc(NC(=O)c3ccc(Br)s3)c(C(=O)O)s2)cc1 | 66 µM |
| O=C(Nc1cc(-c2ccc(C(F)(F)F)cc2)sc1C(=O)O)c1cccc(F)c1 | 35.1 µM |
| CCOc1ccc(-c2cc(NC(=O)c3ccc(Br)o3)c(C(=O)O)s2)cc1 | 58.4 µM |
| O=C(Nc1cc(-c2ccccc2)sc1C(=O)O)c1ccc2c(c1)OCCO2 | 121 µM |
| O=S(=O)(Nc1nc2ccc(OC(F)(F)F)cc2s1)c1ccc(Br)s1 | 65.9 µM |
| O=C(Nc1cc(-c2ccc(OCCCC(F)(F)F)cc2)sc1C(=O)O)c1ccc(Br)o1 | 38.7 µM |
| CC(C)(C)c1ccc(-c2cc(NC(=O)c3c(F)cccc3F)c(C(=O)O)s2)cc1 | 35.1 µM |
| CCOc1ccc(-c2cc(NC(=O)c3c(F)cccc3C(F)(F)F)c(C(=O)O)s2)cc1 | 62 µM |
| O=C(Nc1cc(-c2ccccc2)sc1C(=O)O)c1ccc(Br)o1 | 53.3 µM |
| CCCCOc1ccc(-c2cc(NC(=O)c3c(F)cccc3F)c(C(=O)O)s2)cc1 | 42.6 µM |
| CCCc1ccc(-c2cc(NC(=O)c3ccc(Br)o3)c(C(=O)O)s2)cc1 | 46.4 µM |
| CCOc1ccc(-c2cc(NC(=O)c3cccc(F)c3)c(C(=O)O)s2)cc1 | 55.6 µM |
| COc1ccc2nc(NC(=O)c3cccs3)sc2c1 | 29.3 µM |
| O=C(Nc1ccnc(F)c1)c1ccc2ncsc2c1 | 119 µM |
| CCOc1ccc(-c2cc(NC(=O)c3ccc(OC)c(OC)c3)c(C(=O)O)s2)cc1 | 61.8 µM |
| CCOc1ccc(-c2cc(NC(=O)c3c(F)cc(F)cc3F)c(C(=O)O)s2)cc1 | 76.6 µM |
| CCOc1ccc(-c2cc(NC(=O)c3c(F)cccc3F)c(C(=O)O)s2)cc1 | 42.1 µM and 51.6 µM |
| CCCCOc1ccc(-c2cc(NC(=O)c3c(F)cc(F)cc3F)c(C(=O)O)s2)cc1 | 56.2 µM |
| O=C(ONc1ccc(N=NC(=O)c2ccccc2O)cc1)c1ccccc1 | 12.8 µM |
| CN(C(=O)c1ccc2ncsc2c1)c1ccccc1 | 267 µM |
| Cc1ccc(-c2cc(NS(=O)(=O)c3ccc(Br)s3)cs2)cc1 | 94 µM |
| O=C(Nc1cc(-c2ccc(C(F)(F)F)cc2)sc1C(=O)O)c1ccc(Br)o1 | 47.5 µM |
| O=C(Nc1ccnc(Br)c1)c1ccc2ncsc2c1 | 136 µM |
| O=C(Nc1cc(-c2ccc(OCCCC(F)(F)F)cc2)sc1C(=O)O)c1cc(Br)c(Br)o1 | 26.6 µM and 251 µM |
| O=C(Nc1cc(-c2ccc(OC(F)(F)F)cc2)sc1C(=O)O)c1cc2ccccc2o1 | 40.6 µM |
| CCCOc1ccc(-c2cc(NC(=O)c3c(F)cc(F)cc3F)c(C(=O)O)s2)cc1 | 85.6 µM |

| Compound | CC50 |
| --- | --- |
| O=C(Nc1ccncc1)c1ccc2ncsc2c1 | 178 µM and 244 µM |
| O=C(Nc1cc(-c2ccc(C(F)(F)F)cc2)sc1C(=O)O)c1ccc(Br)s1 | 38.5 µM |
| CC(C)(C)c1ccc(-c2cc(NC(=O)c3cc4ccccc4o3)c(C(=O)O)s2)cc1 | 34.5 µM |
| CC(C)c1ccc(-c2cc(NC(=O)c3cc4ccccc4o3)c(C(=O)O)s2)cc1 | 47.2 µM |
| COc1ccc(-c2cc(NC(=O)c3ccc(Br)o3)c(C(=O)O)s2)cc1 | 50.5 µM |
| CC(C)c1ccc(-c2cc(NC(=O)c3ccc(Br)o3)c(C(=O)O)s2)cc1 | 50.4 µM |
| CC(C)(C)c1ccc(-c2cc(NC(=O)c3cccc(F)c3)c(C(=O)O)s2)cc1 | 21.1 µM |
| CC(C)c1ccc(-c2cc(NC(=O)c3c(F)cccc3F)c(C(=O)O)s2)cc1 | 32.4 µM |
| O=C(O)c1sc(-c2ccc(OCC(F)(F)F)cc2)cc1NC(=O)c1c(F)cccc1F | 75.2 µM |
| COc1cccc2sc(NCc3ccc(Br)s3)nc12 | 165 µM |
| Cc1ccc(-c2cc(NC(=O)c3ccc(Br)o3)c(C(=O)O)s2)cc1 | 50.7 µM |
| O=C(Nc1ccncc1F)c1ccc2ncsc2c1 | 229 µM |
| COc1cccc2sc(NC(=O)c3ccc(Br)s3)nc12 | 24.4 µM |
| O=C(O)c1sc(-c2ccc(OCC(F)(F)F)cc2)cc1NC(=O)c1c(F)cc(F)cc1F | 161 µM |
| O=C(Nc1cc(-c2ccc(OCC(F)(F)F)cc2)sc1C(=O)O)c1ccc(Br)o1 | 50 µM |
| COc1ccc(-c2cc(NC(=O)c3cccc(F)c3)c(C(=O)O)s2)cc1 | 44.8 µM |
| CCOc1ccc(-c2cc(NC(=O)c3cccc(Cl)c3)c(C(=O)O)s2)cc1 | 43.6 µM |
| O=C(Nc1cc(-c2ccccc2)sc1C(=O)O)c1cccs1 | 34.7 µM |
| O=C(Nc1ccnc(Cl)c1)c1ccc2ncsc2c1 | 38.8 µM |
| Cc1ccc(-c2cc(NC(=O)c3c(F)cccc3F)c(C(=O)O)s2)cc1 | 57.3 µM |
| Cc1ccc(-c2cc(NC(=O)c3cc4ccccc4o3)c(C(=O)O)s2)cc1 | 94.6 µM |
| O=C(Nc1cc(-c2ccc(OC(F)(F)F)cc2)sc1C(=O)O)c1cccc(F)c1 | 52.1 µM |
| [N-]=[N+]=NCCOc1ccc(-c2cc(NC(=O)c3c(F)cccc3F)c(C(=O)O)s2)cc1 | 273 µM |
| Cc1ccc(-c2cc(NC(=O)c3cccc(F)c3)c(C(=O)O)s2)cc1 | 43.9 µM |
| O=C(O)c1sc(-c2ccc(OCCCC(F)(F)F)cc2)cc1NC(=O)c1c(F)cc(F)cc1F | 54.7 µM |
| CCCCOc1ccc(-c2cc(NC(=O)c3cc(Br)c(Br)o3)c(C(=O)O)s2)cc1 | 31.7 µM |
